Screening data: PubChem, The Scripps Research Institute Molecular Screening Center
SIAE primary: blocks human sialic acid acetylesterase | Q9HAT2 | SIAE FP-Rh probe binding, fluorescence polarization | inhibition, % at 9.66 µM | 370,000 tested, 0.69% active | AID 1053197;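 active = inhibition above a cutoff: mean of compounds within the control limits plus 3 SD of those, cut at about 17% in these data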;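 also: 0% = plate median of compound wells and 100% = probe without SIAE protein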
Target sequence (Q9HAT2 whole entry, looked up): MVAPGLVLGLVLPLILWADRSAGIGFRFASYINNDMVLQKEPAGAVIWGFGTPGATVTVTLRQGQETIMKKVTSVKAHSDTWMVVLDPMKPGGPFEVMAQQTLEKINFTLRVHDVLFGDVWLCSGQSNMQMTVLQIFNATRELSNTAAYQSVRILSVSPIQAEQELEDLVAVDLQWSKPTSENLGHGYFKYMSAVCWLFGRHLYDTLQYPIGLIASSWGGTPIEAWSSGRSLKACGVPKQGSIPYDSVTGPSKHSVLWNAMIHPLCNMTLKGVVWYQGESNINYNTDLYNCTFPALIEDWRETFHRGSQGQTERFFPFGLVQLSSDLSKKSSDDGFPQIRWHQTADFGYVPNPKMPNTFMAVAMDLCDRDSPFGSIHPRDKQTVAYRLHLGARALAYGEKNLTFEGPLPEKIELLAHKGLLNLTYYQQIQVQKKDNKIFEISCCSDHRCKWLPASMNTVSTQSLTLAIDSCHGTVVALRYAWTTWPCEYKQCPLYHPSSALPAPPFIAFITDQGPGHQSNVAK
PAD4 inh: inhibitors of human PAD4; Q9UM07; recombinant PAD4, RCA probe fluorescence polarization; inhibition, % at 6.36 µM; 330,000 tested, 0.41% active;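 active = percent inhibition above a cutoff equal to the mean of all tested compounds plus 3 SD, cut at about 15% in these data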;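 also: 0% = PAD4 with RCA probe and DMSO and 100% = probe without PAD4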
TDP2 inh: TDP2 (human) inhibition, absorbance primary screen; O95551; recombinant TDP2, T5PNP hydrolysis, p-nitrophenol absorbance 415 nm; inhibition, % at 12.8 µM; 370,000 tested, 0.34% active; AID 720702;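 active = inhibition above the mean of all tested compounds plus 3 SD, set per campaign, cut at about 25% in these data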;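 also: 0% = DMSO with enzyme and 100% = buffer with substrate but no TDP2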
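Test system: human TDP2 enzyme; Input: 120 nM TDP2 per well; Buffer or medium: Mg2+-containing Tris-HCl buffer, pH 7.5; Reagent: 5 mM T5PNP; Dosing: 12.8 µM single point, 1% DMSO; Incubation: reaction 2 h, 37 °C; Detection: p-Nitrophenol epi absorbance; Read-out: % inhibition relative to enzyme-containing and enzyme-free wells; Replicates: single well per compound.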
HTRA1 inh: blocks human HTRA1 serine peptidase | Q92743 | inhibition, % at 5.96 µM | 340,000 tested, 0.5% active | recombinant HTRA1, FP-rhodamine activity-based probe, fluorescence polarization; in the data active = inhibition above about 36%;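 also: 0% = enzyme with DMSO and 100% = wells lacking enzyme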
TCR CD3 inh: blocks the human TCR-CD3 interaction; 360,000 tested, 0.37% active; inhibition, % at 9.4 µM; TAMRA-labeled TCR probe fluorescence, biochemical; in the data active = inhibition above about 19%;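 also: recombinant mutant TCR 2C K166C tagged with TAMRA read by polarization; 0% = receptor in buffer alone and 100% = receptor with positive control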
mABHD4 FP: ABHD4 (mouse) inhibition, primary FP screen | purified mABHD4, FP-Rh probe fluorescence polarization | inhibition, % at 8.92 µM | 370,000 tested, 0.54% active;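 active = inhibition exceeding the mean over every tested compound plus 3 SD, cut at about 30% in these data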;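 also: 0% = plate median of compound wells and 100% = S159A mutant with DMSO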
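Doses – 8.92 µM, single dose · Material – wild-type mouse ABHD4 protein · Replication – single well per compound (singlicate) · Measure – percent inhibition of probe binding, normalized to plate controls · Schedule – 45 min compound pre-incubation plus 60 min probe step, 25 °C · Detection – fluorescence polarization with parallel and perpendicular emission, 525/598 nm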
HTRA1 inh conf: confirmation of human HTRA1 inhibitors; shares compounds with HTRA1 inh; AID 540248; inhibition, % at 5.96 µM; 1,600 tested, 66% active; recombinant HTRA1, FP-rhodamine activity-based probe, fluorescence polarization;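 active = mean inhibition over three repeats above a set limit taken from the earlier primary screen, cut at about 37% in these data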;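 also: 0% = HTRA1 with DMSO and 100% = wells lacking HTRA1; inhibitors block probe binding so polarization drops and inhibition rises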
The depositor's hits bear a star; / = no result given. Most compounds without a hit are left out; they make up all but 2% or so of the library.

SMILES | SIAE primary | PAD4 inh | TDP2 inh | HTRA1 inh | TCR CD3 inh | mABHD4 FP | HTRA1 inh conf
COc1ccc(NC(=O)CN2C(=O)NC(C)(c3ccccc3)C2=O)cc1Cl (centres undefined) | 1.1 | -2.8 | 0.8 | -4.5 | 4.5 | 4.8 | /
CCN1CCCCC(NC(=O)c2ccc(C)cc2)C1=O (centres undefined) | -7.3 | / | 1.9 | / | / | -10.3 | /
C=CC#CC[N+]1(CC#Cc2ccccc2)CCOCC1 | 7.8 | / | -3.9 | 56.6* | 10.6 | 6.3 | 64.8*
C(=N\Nc1nc2ccccc2[nH]1)/c1cccc2cccnc12 | 13.6 | 0.4 | -18.2 | 49.1* | -5.3 | 24.1 | 54.5*
CN1Cc2nnn(Cc3ccccc3)c2-c2cc(N3CCCC3)ccc2S1(=O)=O | -2.0 | / | 3.8 | / | / | -3.1 | /
N#Cc1ccccc1N1CCN(S(=O)(=O)c2ccc3c(c2)CCC(=O)N3)CC1 | 2.9 | / | -6.5 | / | / | 8.7 | /
O=C(NNc1ccc(C(F)(F)F)cc1[N+](=O)[O-])c1ccc(NS(=O)(=O)c2ccc(F)cc2)cc1 | 13.0 | 1.6 | 3.2 | 37.8* | 4.6 | 11.9 | 36.1
CC[C@H](C)/C=C/C1=CC2=C(Cl)C(=O)[C@@]3(C)OC(=O)C(C(=O)[C@H](C)[C@@H](C)O)=C3C2=CO1 | / | 8.3 | / | 54.3* | / | / | 68.3*
COc1ccc2sc(-c3ccc(N(C)C)cc3)c(C#Cc3cncn3C)c2c1 | 12.2 | 1.9 | 7.9 | 47.9* | -2.9 | 17.9 | 24.0
O=C(O)c1cccc(Cn2c(Cl)c(/C=N/NC(=O)c3cc4ccccc4cc3O)sc2=O)c1 | -32.2 | -12.2 | 14.9 | 49.7* | 11.8 | -36.3 | 55.2*
Cc1ccc(S(=O)c2ccc([N+](=O)[O-])c3nonc23)cc1 (centres undefined) | -12.2 | / | 5.5 | 43.1* | -3.2 | 44.3* | 72.7*
CCOC(=O)COn1c(=O)c(-c2cccs2)[n+]([O-])c2ccccc21 | -0.5 | -7.3 | -1.4 | 42.0* | -6.5 | 7.8 | 10.0
CNc1nc(-c2ccccn2)nnc1-c1ccccc1 | -3.2 | 3.3 | -2.8 | 20.8 | -1.2 | -7.2 | /
COc1cccc2nc3cc(C)c(C)cc3nc12 | 10.6 | -13.0 | 17.2 | 47.9* | 7.1 | 28.1 | 5.9
COc1cc(/C=N/Nc2cccc(C)c2)cc(Br)c1O | 15.3 | / | 3.2 | 37.6* | -6.0 | 11.5 | 30.3
COC(=O)[C@@H](Cc1ccccc1)NC(=O)[C@H]1O[C@@H](n2cnc3c(N)ncnc32)[C@H](O)[C@@H]1O | 10.1 | / | -2.5 | / | -3.3 | -0.8 | /
COc1cc2c(cc1OC)-c1cc3ccc(OC)c(OC)c3c[n+]1CC2 | 5.5 | -8.3 | -9.0 | -2.9 | 6.2 | 1.5 | /
Clc1ccc(-c2nnc(Sc3nc4ccccc4o3)c3ccccc23)cc1 | -1.3 | 9.9 | 3.0 | 137.1* | 3.5 | -4.3 | -4.5
CCn1c(-c2ccco2)n[nH]c1=S | 3.9 | 0.0 | 2.1 | -1.6 | 0.3 | 4.7 | /
O=C(NCCc1ccccc1)c1ccc2nc(-c3ccco3)c(-c3ccco3)nc2c1 | / | -19.3 | / | 47.2* | / | / | 10.1
COc1ccc(-n2c(SCC(=O)Nc3ccc(S(=O)(=O)Nc4nccs4)cc3)nnc2-c2ccccc2)cc1 | -18.5 | / | -3.1 | / | / | -20.7 | /
CCOc1ccccc1NC(=O)COC(=O)CCOc1cc(C)ccc1C | -9.5 | 1.2 | -13.1 | -3.4 | 4.0 | 2.6 | /
CCOC(=O)c1c(-c2ccccc2)oc2cc(CN(C)C)c(O)c(CN(C)C)c12 | 3.0 | -1.5 | 8.0 | 43.6* | -0.7 | 13.8 | 50.8*
COc1ccc(S(=O)(=O)N2CCCCCC2)cc1C(=O)N1CCN(c2ccccc2C)CC1 | 2.2 | -1.9 | -10.4 | -18.8 | -1.4 | 8.9 | /
O=C(CSc1ccccn1)Nc1ccc2c(c1)C(=O)c1ccccc1C2=O | -3.4 | -1.0 | -0.2 | 0.8 | 6.2 | 7.8 | /
O=C1CSC(=S)N1N=Cc1c(O)ccc2ccccc12 | 7.4 | / | 2.7 | 37.1* | 17.2 | 44.8* | 41.2*
Cc1cccc(N=Nc2ccc(O)c3ncccc23)c1 | 8.3 | -4.7 | 1.6 | 58.5* | 6.3 | 24.7 | 63.5*
